Test results published in ChEMBL document CHEMBL1909517, “Green synthesis and antimicrobial evaluation of some new trifluoromethyl-substituted hexahydropyrimidines by grinding” (2011).
Values after ≈ are worked out from the molar mass of the structure shown. Active and inactive are the calls of the source. The calls are words filed in the database; no cut-off is given here.

Key:
Type in all cases: functional
Escherichia coli [1] = assay: Antimicrobial activity against Escherichia coli after 24 hrs by spectrophotometry
Method in brief: (§1)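 Broth MIC read turbidimetrically. Bacteria were pre-cultured 24 h at 37 °C in LB, then held at 4 °C. Compounds active in an agar-well pre-screen (20 mg/ml DMSO, 100 µl per well, 37 °C 24 h) went forward. Dilutions of 1, 5, 10, 15 and 20 mg/ml DMSO from stock were made up to 10 ml LB and inoculated with 10 µl suspension. Triplicate tubes, 37 °C for 24 h, spectrophotometric growth read-out.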

Bacillus thuringiensis [2] = assay: Antimicrobial activity against Bacillus thuringiensis after 24 hrs by spectrophotometry; method in brief: as §1
Escherichia coli [3] = assay: Ratio of tetracycline MIC to compound MIC for Escherichia coli
Bacillus thuringiensis [4] = assay: Ratio of tetracycline MIC to compound MIC for Bacillus thuringiensis

SMILES | MIC (Escherichia coli [1]) [mg/mL] | MIC (Bacillus thuringiensis [2]) [mg/mL] | Ratio (Escherichia coli [3]) | Ratio (Bacillus thuringiensis [4]) | Activity (Escherichia coli [1]) | Activity (Bacillus thuringiensis [2])
CCOC(=O)C1C(c2ccc(OC)cc2)NC(=S)NC1(O)C(F)(F)F (stereo not given) | ≥ 15 | ≥ 15 | 6 | 6 |  | 
CCOC(=O)C1C(c2cccs2)NC(=O)NC1(O)C(F)(F)F (stereo not given) | ≥ 20 | ≥ 20 | 6 | 6 |  | 
CCOC(=O)C1C(c2ccc(F)cc2)NC(=S)NC1(O)C(F)(F)F (stereo not given) |  |  |  |  | inactive | inactive
CCOC(=O)C1C(c2ccccc2)NC(=S)NC1(O)C(F)(F)F (stereo not given) | ≥ 15 | ≥ 15 | 6 | 6 |  | 
CCOC(=O)C1C(c2ccccc2)NC(=O)NC1(O)C(F)(F)F (stereo not given) |  |  |  |  | inactive | inactive
CCOC(=O)C1C(c2ccc([N+](=O)[O-])cc2)NC(=O)NC1(O)C(F)(F)F (stereo not given) |  |  |  |  | inactive | inactive
CCOC(=O)C1C(c2ccc(Cl)cc2)N=C(S)NC1(O)C(F)(F)F (stereo not given) |  |  |  |  | inactive | inactive

Second part, led by results:

MIC (Escherichia coli [1]) [mg/mL] | MIC (Bacillus thuringiensis [2]) [mg/mL] | SMILES | Ratio (Escherichia coli [3]) | Ratio (Bacillus thuringiensis [4]) | Activity (Escherichia coli [1]) | Activity (Bacillus thuringiensis [2])
≥ 20 | ≥ 20 | CCOC(=O)C1C(c2ccc(O)cc2)NC(=O)NC1(O)C(F)(F)F (stereo not given) | 6 | 6 |  | 
≥ 20 | ≥ 20 | CCOC(=O)C1C(c2ccc(O)cc2)NC(=S)NC1(O)C(F)(F)F (stereo not given) | 6 | 6 |  | 
≥ 15 | ≥ 15 | CCOC(=O)C1C(c2ccc(Cl)cc2)NC(=O)NC1(O)C(F)(F)F (stereo not given) | 6 | 6 |  | 
 | 75 (≈ 169 mM) | CN(C)[C@@H]1C(O)=C(C(N)=O)C(=O)[C@@]2(O)C(O)=C3C(=O)c4c(O)cccc4[C@@](C)(O)[C@H]3C[C@@H]12 [TETRACYCLINE] |  |  |  | 
≥ 20 | ≥ 20 | CCOC(=O)C1C(c2ccc(N(C)C)cc2)NC(=S)NC1(O)C(F)(F)F (stereo not given) | 6 | 6 |  | 
≥ 20 | ≥ 20 | CCOC(=O)C1C(c2ccc(C)cc2)NC(=O)NC1(O)C(F)(F)F (stereo not given) | 6 | 6 |  | 
≥ 20 | ≥ 20 | CCOC(=O)C1C(c2ccc(C)cc2)NC(=S)NC1(O)C(F)(F)F (stereo not given) | 6 | 6 |  | 
